Measurements: ChEMBL document CHEMBL1255425, “Mutant APH(2'')-IIa enzymes with increased activity against amikacin and isepamicin” (2010)
In brackets after ≈: the same amount, converted by molar mass.

What was measured:
[1] = Activity of Aminoglycoside […] 2a N196D/D268N mutant using ATP/GTP as second substrate by spectrophotometric assay
Summary of the method: (§1)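 Enzymes were expressed in E. coli BL21(DE3) and affinity-purified: gentamicin column for wild type and N196D/D268N, kanamycin column for R92H/D268N. Activity was read by continuous PK/LDH-coupled NADH assay in 100 mM HEPES pH 7.5, 10 mM MgCl2, 20 mM KCl, 2 mM PEP, 140 μM NADH, with 5 to 10 nM enzyme. ATP/GTP was varied with kanamycin A fixed at 10 μM. Values came from nonlinear Michaelis-Menten fits.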

[2] = Activity of Aminoglycoside […] 2a using ATP/GTP as second substrate by spectrophotometric assay; summary of the method: as §1
[3] = Ratio of Kcat to Km for Aminoglycoside […] 2a N196D/D268N mutant using ATP/GTP as second substrate by spectrophotometric assay; summary of the method: as §1
[4] = Activity of Aminoglycoside […] 2a R92H/D268N mutant using ATP/GTP as second substrate by spectrophotometric assay; summary of the method: as §1
[5] = Ratio of Kcat to Km for Aminoglycoside […] 2a R92H/D268N mutant using ATP/GTP as second substrate by spectrophotometric assay; summary of the method: as §1
[6] = Ratio of Kcat to Km for Aminoglycoside […] 2a using ATP/GTP as second substrate by spectrophotometric assay; summary of the method: as §1
Escherichia coli [7] = experiment: Antibacterial activity against Escherichia coli JM83 harboring pHF022 containing aminoglycoside 2''-2a N196D mutant by broth microdilution method; assay type: functional
Summary of the method: (§2)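 MICs by CLSI broth microdilution in Mueller-Hinton II broth; inoculum 5 × 10^5 CFU/ml; plates read after 20 h at 35°C. Host E. coli JM83 carrying pHF022 (empty or with cloned wild-type or mutant aph(2″)-IIa gene between NdeI and HindIII). Values are averages of at least three independent experiments.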

Escherichia coli [8] = experiment: Antibacterial activity against Escherichia coli JM83 harboring pHF022 containing aminoglycoside 2''-2a phosphotransferase R92H/D268N mutant by broth microdilution method; assay type: functional; summary of the method: as §2
Escherichia coli [9] = experiment: Antibacterial activity against Escherichia coli JM83 harboring pHF022 containing aminoglycoside 2''-2a D268N mutant by broth microdilution method; assay type: functional; summary of the method: as §2
Escherichia coli [10] = experiment: Antibacterial activity against Escherichia coli JM83 harboring empty pHF022 vector by broth microdilution method; assay type: functional; summary of the method: as §2
Escherichia coli [11] = experiment: Antibacterial activity against Escherichia coli JM83 harboring pHF022 containing aminoglycoside 2''-2a phosphotransferase R92H mutant by broth microdilution method; assay type: functional; summary of the method: as §2
Escherichia coli [12] = experiment: Antibacterial activity against Escherichia coli JM83 harboring pHF022 containing aminoglycoside 2''-2a phosphotransferase N196D/D268N mutant by broth microdilution method; assay type: functional; summary of the method: as §2
Escherichia coli [13] = experiment: Antibacterial activity against Escherichia coli JM83 producing aminoglycoside 2''-2a phosphotransferase by broth microdilution method; assay type: functional; summary of the method: as §2

Molecule	Km [1] [µM]	kcat [1] [s⁻¹]	Km [2] [µM]	kcat [2] [s⁻¹]	kcat/Km [3]	Km [4] [µM]	kcat [4] [s⁻¹]	kcat/Km [5]	kcat/Km [6]	MIC (Escherichia coli [7]) [µg/mL]	MIC (Escherichia coli [8]) [µg/mL]	MIC (Escherichia coli [9]) [µg/mL]	MIC (Escherichia coli [10]) [µg/mL]	MIC (Escherichia coli [11]) [µg/mL]	MIC (Escherichia coli [12]) [µg/mL]	MIC (Escherichia coli [13]) [µg/mL]
Nc1ncnc2c1ncn2[C@@H]1O[C@H](COP(=O)(O)OP(=O)(O)OP(=O)(O)O)[C@@H](O)[C@H]1O	5.6	12.1	16.3	43.3	2.2 ×10⁶ /M/s	29.5	21.4	7.2 ×10⁵ /M/s	2.7 ×10⁶ /M/s	–	–	–	–	–	–	–
NC[C@H]1O[C@H](O[C@H]2[C@H](O)[C@@H](O[C@H]3O[C@H](CO)[C@@H](O)[C@H](N)[C@H]3O)[C@H](N)C[C@@H]2N)[C@H](N)[C@@H](O)[C@@H]1O [BEKANAMYCIN]	–	–	–	–	–	–	–	–	–	64 (≈ 132 µM)	64 (≈ 132 µM)	64 (≈ 132 µM)	1 (≈ 2.07 µM)	64 (≈ 132 µM)	64 (≈ 132 µM)	64 (≈ 132 µM)
GENTAMICIN	–	–	–	–	–	–	–	–	–	16	16	16	0.25	16	16	16
NC[C@@H]1O[C@@H](O[C@H]2[C@H](O)[C@@H](O[C@H]3O[C@H](CO)[C@@H](O)[C@H](N)[C@H]3O)[C@H](N)C[C@@H]2N)[C@@H](O)[C@H](O)[C@H]1O [KANAMYCIN A]	< 1	13.8	2.1	45.1	> 1.4 ×10⁷ /M/s	< 1	20.5	> 2 ×10⁷ /M/s	2.2 ×10⁷ /M/s	256 (≈ 528 µM)	256 (≈ 528 µM)	256 (≈ 528 µM)	2 (≈ 4.13 µM)	256 (≈ 528 µM)	256 (≈ 528 µM)	256 (≈ 528 µM)
CN[C@@H]1[C@@H](O)[C@@H](O[C@@H]2[C@@H](O)[C@H](O[C@H]3OC(CN)=CC[C@H]3N)[C@@H](N)C[C@H]2N)OC[C@]1(C)O [SISOMICIN]	–	–	–	–	–	–	–	–	–	8 (≈ 17.9 µM)	8 (≈ 17.9 µM)	4 (≈ 8.94 µM)	0.25 (≈ 0.559 µM)	8 (≈ 17.9 µM)	4 (≈ 8.94 µM)	8 (≈ 17.9 µM)
Nc1nc(=O)c2ncn([C@@H]3O[C@H](COP(=O)(O)OP(=O)(O)OP(=O)(O)O)[C@@H](O)C3O)c2[nH]1 (single isomer, unassigned)	16.2	10.6	70	9.4	6.5 ×10⁵ /M/s	28.2	8.9	3.2 ×10⁵ /M/s	1.3 ×10⁵ /M/s	–	–	–	–	–	–	–
NCC[C@H](O)C(=O)N[C@@H]1C[C@H](N)[C@@H](O[C@H]2O[C@H](CN)[C@@H](O)[C@H](O)[C@H]2O)[C@H](O)[C@H]1O[C@H]1O[C@H](CO)[C@@H](O)[C@H](N)[C@H]1O [AMIKACIN]	13.5	13.8	62.9	8.3	1 ×10⁶ /M/s	23.7	22.3	9.4 ×10⁵ /M/s	1.3 ×10⁵ /M/s	2 (≈ 3.42 µM)	16 (≈ 27.3 µM)	2 (≈ 3.42 µM)	2 (≈ 3.42 µM)	2 (≈ 3.42 µM)	16 (≈ 27.3 µM)	2 (≈ 3.42 µM)
NC[C@H]1O[C@H](O[C@H]2[C@H](O)[C@@H](O[C@H]3O[C@H](CO)[C@@H](O)[C@H](N)[C@H]3O)[C@H](N)C[C@@H]2N)[C@H](N)C[C@@H]1O [TOBRAMYCIN]	< 1	16.6	1.5	26.1	> 1.7 ×10⁷ /M/s	< 1	26.7	> 2.7 ×10⁷ /M/s	1.7 ×10⁷ /M/s	64 (≈ 137 µM)	64 (≈ 137 µM)	32 (≈ 68.4 µM)	1 (≈ 2.14 µM)	64 (≈ 137 µM)	64 (≈ 137 µM)	64 (≈ 137 µM)
CN[C@@H]1[C@@H](O)[C@@H](O[C@@H]2[C@@H](O)[C@H](O[C@H]3O[C@H](CN)[C@@H](O)[C@H](O)[C@H]3O)[C@@H](N)C[C@H]2NC(=O)[C@@H](O)CN)OC[C@]1(C)O [ISEPAMICIN]	2	4.1	13.5	5.7	2 ×10⁶ /M/s	1.2	2.8	2.3 ×10⁶ /M/s	4.4 ×10⁵ /M/s	2 (≈ 3.51 µM)	16 (≈ 28.1 µM)	2 (≈ 3.51 µM)	2 (≈ 3.51 µM)	4 (≈ 7.02 µM)	16 (≈ 28.1 µM)	2 (≈ 3.51 µM)
CN[C@@H]1[C@@H](O)[C@@H](O[C@@H]2[C@@H](O)[C@H](O[C@H]3O[C@H](C(C)O)[C@@H](O)[C@H](O)[C@H]3N)[C@@H](N)C[C@H]2N)OC[C@]1(C)O (single isomer, unassigned) [GENETICIN]	–	–	–	–	–	–	–	–	–	512 (≈ 1030 µM)	512 (≈ 1030 µM)	512 (≈ 1030 µM)	2 (≈ 4.03 µM)	512 (≈ 1030 µM)	512 (≈ 1030 µM)	512 (≈ 1030 µM)
NC[C@@H]1CC[C@@H](N)[C@@H](O[C@H]2[C@H](O)[C@@H](O[C@H]3O[C@H](CO)[C@@H](O)[C@H](N)[C@H]3O)[C@H](N)C[C@@H]2N)O1 [DIBEKACIN]	< 1	16.9	1.2	17.1	> 1.7 ×10⁷ /M/s	1.2	27.5	2.3 ×10⁷ /M/s	1.4 ×10⁷ /M/s	64 (≈ 142 µM)	64 (≈ 142 µM)	32 (≈ 70.9 µM)	0.5 (≈ 1.11 µM)	64 (≈ 142 µM)	64 (≈ 142 µM)	64 (≈ 142 µM)
CCN[C@@H]1C[C@H](N)[C@@H](O[C@H]2OC(CN)=CC[C@H]2N)[C@H](O)[C@H]1O[C@H]1OC[C@](C)(O)[C@H](NC)[C@H]1O [NETILMICIN]	–	–	–	–	–	–	–	–	–	8 (≈ 16.8 µM)	8 (≈ 16.8 µM)	4 (≈ 8.41 µM)	0.25 (≈ 0.526 µM)	16 (≈ 33.6 µM)	8 (≈ 16.8 µM)	8 (≈ 16.8 µM)
